Screening data deposited in PubChem BioAssay by several laboratories.
Diaphorase act: compounds boosting diaphorase resazurin reduction – biochemical, uHTS, resorufin fluorescence, counter-screen for diaphorase-coupled primary assays, primary screen. actives 0.005% (n = 190,000). activation factor at 20 µM. Diaphorase/resazurin coupled assay, 16 min; active compounds read high; 1 = vehicle wells, 0 = NADH-free wells;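 active = diaphorase activity raised at least twofold by the compound at 20 µM; inactive = activation factor below 2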
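System – purified diaphorase enzyme from Clostridium kluyveri · Input – enzyme 0.07 U/mL final · Also added – final NADH 0.114 mM, resazurin 0.1 mM · Measured by – fluorescence of resorufin, 544 nm excitation, 590 nm emission · Timing – 16 min enzyme reaction, ambient temperature · Measure – resorufin increase flagging diaphorase activators or reducers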
WT yeast gro inh: growth inhibition of WT strain, primary screen, mitochondrial fusion inhibitor project, WT and mutant strains, chemical genetic | mitochondrial fusion phenotypic screen | inhibition, % at 10 µM | actives 2.1% (n = 190,000) | AID 1362, 2008; in the data active = inhibition above about 58%; tested in S. cerevisiae
G6PDH counter: L. mesenteroides G6PDH inhibitors, counter-screen for G6PDH-coupled screening assays, biochemical, Leuconostoc mesenteroides enzyme | glucose-6-phosphate dehydrogenase [Leuconostoc mesenteroides] | Purified L. mesenteroides G6PDH, diaphorase/resazurin coupled fluorescence, 45 min | inhibition, % at 5 µM | actives 0.12% (n = 200,000) | AID 1020, 2008
Diaphorase inh: diaphorase inhibitors and chemical oxidizers, primary screen, counter-screen for diaphorase-coupled primary assays, biochemical, uHTS, resorufin fluorescence | inhibition, % at 20 µM | AID 1217, 2008 | actives 0.69% (n = 190,000) | diaphorase resazurin-to-resorufin fluorescence, NADH, 16 min; bacterial (C. kluyveri) enzyme, not human;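 active = primary screen inhibition at 20 µM above a set limit, cut at about 50% in these data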;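 note: plate controls were DMSO with full reaction for no effect and wells lacking NADH for full effect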
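Assay system: diaphorase enzyme from Clostridium kluyveri. Quantity: enzyme working solution with 0.14 U/mL diaphorase. Schedule: reaction incubation of 16 min at room temperature. Technique: resorufin fluorescence, excitation 544 nm, emission 590 nm. Controls: No-NADH positive control and DMSO neutral control.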
Lmaj promast: Leishmania major promastigote growth inhibition, primary screen. inhibition, % at 10 µM. actives 9% (n = 200,000). Leishmania major promastigotes, resazurin fluorescence viability;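 note: promastigotes grown with compound for 44 hours at 28 °C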
Numbers without * were called inactive; / = not tested or not shown. Shown are actives, neighbours in structure and some others; about 11% of the full set was active somewhere. Cut-off read from the data, not from the text of the source, unless noted: active = inhibition above about 50%; inactive = the rest.

SMILES | Diaphorase act | WT yeast gro inh | G6PDH counter | Diaphorase inh | Lmaj promast
Cc1ccc(-c2ccc(C(=O)Nc3cccc(F)c3)o2)c2ccccc12 | 0.9 | 20.5 | 27.8 | 7.7 | 24.9
O=C(CNC(=S)N(CCCN1CCOCC1)Cc1cccs1)N1CCCC1 | 1 | -16.4 | 1.6 | 4.2 | 6.8
Cc1ccc(-c2nnc3sc(C4COc5ccccc5O4)nn23)cc1 (stereo not drawn) | 0.8 | 75.1* | -1.7 | 17.5 | -4.7
Cc1nn(C(C)C(=O)NCc2ccccc2Cl)c(=O)c2c1sc1ccccc12 (stereo not drawn) | 0.8 | 9.9 | 7.7 | 16.3 | 1.7
C=CCn1c(SCc2ccc(C#N)cc2)nnc1-c1ccc(C)cc1 | 0.9 | 7.3 | 4.2 | 9.3 | 78.1*
CCCS(=O)(=O)N1CCN(C(=O)COc2ccc(OC)cc2)CC1 | 0.9 | 1.9 | 2.8 | 8.7 | -2.2
CC1CCCCC1NS(=O)(=O)c1ccc(S(=O)(=O)NCc2ccncc2)cc1 (stereo not drawn) | 0.9 | 6.9 | 5.6 | 8.4 | -1.3
Cc1ccc(NC(=O)CSc2nccn2C)cc1S(=O)(=O)N1CCOCC1 | 0.9 | -25.9 | 2.4 | 10.8 | 56.7*
Cc1ccc(C)c(C(=O)Cn2ncc(Cl)c(Cl)c2=O)c1 | 1 | / | 2.4 | -1.9 | 95.3*
C/C(=N/NC(=O)c1cn(-c2cccc(C)n2)cn1)c1ccc(C)cc1 | 1 | 3.8 | 0.4 | -3.1 | 76.9*
COC(=O)c1ccc(C(C(=O)NC2CCCCC2)N(Cc2ccccc2)C(=O)Cc2cccs2)cc1 (stereo not drawn) | 0.9 | -11.9 | 0.6 | 8.1 | 99.2*
COc1ccc(Cl)cc1N(CC(=O)NC(C)(C)C)S(=O)(=O)c1ccc(C)c([N+](=O)[O-])c1 | 0.8 | 31.0 | 6.0 | 25.0 | 96.0*
CCC(C)(C)n1nnnc1C(c1cc2cc(OC)ccc2[nH]c1=O)N1CCc2ccccc21 (stereo not drawn) | 0.5 | 18.1 | -1.3 | 45.9 | 34.4
CC1CCCN(CCOc2ccc(Br)cc2)C1 (stereo not drawn) | 1 | -7.9 | 2.1 | 3.8 | 51.3*
COc1ccc(-c2nnc(SCC(=O)Nc3cc(C)on3)o2)cc1 | 0.9 | 21.9 | -3.5 | 6.1 | -6.4
COC(=O)C(CCSC)NC(=O)c1cc2c(n(-c3ccc(C)cc3)c1=O)CCCC2=O (stereo not drawn) | 0.9 | -8.2 | 7.1 | 10.2 | 48.4
Cc1ncc([N+](=O)[O-])n1CCOC(=O)c1ccc(Cl)cc1Cl | 0.9 | 22.4 | 2.2 | 6.3 | -0.6
Cc1cc(C)c2oc(C(=O)Nc3ccc(S(=O)(=O)N4CCC(C)CC4)cc3)cc(=O)c2c1 | 0.7 | 12.8 | 10.5 | 27.1 | 87.1*
CCNc1nc(NCC)nc(SCCOC(=O)c2ccccc2)n1 | 0.9 | 9.7 | -1.0 | 11.3 | 54.7*
c1csc(-c2noc(CN3CCc4sccc4C3)n2)c1 | 0.9 | 6.4 | 16.5 | 12.6 | -5.9
Cn1c(SCC(=O)N/N=C/c2ccc([N+](=O)[O-])s2)nnc1-c1ccccc1 | 0.8 | 81.4 | -1.9 | 19.4 | 100.5*
Cc1c(Cl)cccc1NC(=S)N1CCC(N(C)CC2CCCO2)CC1 (stereo not drawn) | 1 | -7.6 | 11.8 | -4.0 | 83.5*
CC(NC(=O)NC1CCCCC1)C(c1cccs1)N1CCN(c2ccccc2)CC1 (stereo not drawn) | 0.9 | 37.1 | 11.9 | 11.4 | 29.8
Cc1ccc(N2C(=O)C3CC(c4ccccc4)=C4C5C=CC(C6C(=O)N(c7ccc(C)cc7)C(=O)C56)C4C3C2=O)cc1 (stereo not drawn) | 0.7 | -11.2 | 3.1 | 29.0 | 97.7*
O=C(COC(=O)[C@@H]1CC(O)CN1S(=O)(=O)c1ccc2c(c1)OCCO2)Nc1ccccc1F (stereo partly drawn) | 1 | 1.0 | -4.6 | 4.7 | -10.1
SMILES | Diaphorase act | WT yeast gro inh | G6PDH counter | Diaphorase inh | Lmaj promast
O=C(NCC(c1cccnc1)N1CCN(c2ccc(F)cc2)CC1)c1ccco1 (stereo not drawn) | 0.9 | -3.4 | 8.6 | 13.1 | 71.9*
CC(C)Cn1c(N)c(C(=O)COC(=O)CC23CC4CC(CC(C4)C2)C3)c(=O)n(C)c1=O | 0.8 | 85.3* | 1.9 | 22.1 | 98.2*
COC(=O)c1ccccc1NC(=S)N(Cc1ccc2c(c1)OCO2)Cc1cc2cc(C)ccc2[nH]c1=O | 0.9 | 24.8 | -20.2 | 10.9 | 99.4*
C=CCOc1cccc(C2C(C(=O)c3ccc(C)o3)=C(O)C(=O)N2c2nccs2)c1 (stereo not drawn) | 0.8 | -1.3 | 3.0 | 16.5 | -10.1
O=C(Cc1ccccc1)NCC(=O)OCC(=O)c1ccc(Cl)c([N+](=O)[O-])c1 | 0.9 | 1.4 | 7.0 | 10.4 | -4.4
Fc1ccccc1C(c1nnnn1C1CCCC1)N1CCN(Cc2ccccc2)CC1 (stereo not drawn) | 0.9 | -4.3 | 0.0 | 10.0 | 61.4*
